We go through seven molecules from ChEMBL document CHEMBL3286300, “Fluorine modulates species selectivity in the triazolopyrimidine class of Plasmodium falciparum dihydroorotate dehydrogenase inhibitors” (J Med Chem, 2014).

Molecules are shown by their SMILES. Bounds are passed on as bounds.

A short description of data set [1]: Inhibition of C-terminal His6-tagged human DHODH (amino acid residues 30 to 396) L359A mutant expressed in Escherichia coli BL21 cells assessed as orotic acid production using dihydroorotate as substrate by direct assay in presence of oxygen depleting system.
Data set [2] can be described thus: Inhibition of C-terminal His6-tagged human DHODH (amino acid residues 30 to 396) L46A mutant expressed in Escherichia coli BL21 cells assessed as orotic acid production using dihydroorotate as substrate by direct assay in presence of oxygen depleting system.
Data set [3] addresses T1, Dihydroorotate dehydrogenase (Plasmodium falciparum, UniProt Q54A96).
T1 sequence (Q54A96 whole entry): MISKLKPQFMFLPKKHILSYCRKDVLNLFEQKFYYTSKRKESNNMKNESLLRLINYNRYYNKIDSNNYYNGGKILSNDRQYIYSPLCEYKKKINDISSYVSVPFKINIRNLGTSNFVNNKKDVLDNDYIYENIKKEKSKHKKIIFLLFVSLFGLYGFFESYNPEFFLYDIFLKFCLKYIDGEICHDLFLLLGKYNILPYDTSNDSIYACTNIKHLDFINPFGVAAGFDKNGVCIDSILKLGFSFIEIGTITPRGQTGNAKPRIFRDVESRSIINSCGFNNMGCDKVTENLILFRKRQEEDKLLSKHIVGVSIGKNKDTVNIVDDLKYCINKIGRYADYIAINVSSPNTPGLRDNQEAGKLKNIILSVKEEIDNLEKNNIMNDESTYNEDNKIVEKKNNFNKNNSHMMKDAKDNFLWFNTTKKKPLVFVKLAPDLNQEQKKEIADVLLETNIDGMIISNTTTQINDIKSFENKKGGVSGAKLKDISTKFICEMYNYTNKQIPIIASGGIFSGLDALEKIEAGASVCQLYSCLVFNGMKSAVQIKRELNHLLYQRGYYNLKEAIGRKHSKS
Put plainly: Inhibition of N-terminal His6-tagged recombinant Plasmodium falciparum DHODH (amino acid residues 158 to 569) expressed in Escherichia coli BL21 cells assessed as orotic acid production using dihydroorotate as substrate by DCIP dye-based assay. The gist of the method: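 The assay buffer was 100 mM Hepes pH 8.0, 150 mM NaCl, 10% glycerol, 0.1% Triton, with 0.2 mM DHO, 0.02 mM CoQD and 0.12 mM DCIP. Runs started with 2–10 nM enzyme at 25 °C, reading A600 initial rates. Inhibitor was 0.01–100 μM in 3-fold steps, in triplicate. IC50 came from a three-parameter log[I]-response fit.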

Data set [4] is described as follows: Inhibition of dog DHODH (amino acid residues 48 to 414) expressed in Escherichia coli BL21 cells assessed as orotic acid production using dihydroorotate as substrate by DCIP dye-based assay. Also noted: species or system Canis lupus familiaris. The gist of the method:
(§1)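 Assay buffer 100 mM Hepes pH 8.0, 150 mM NaCl, 10% glycerol, 0.1% Triton, with 0.2 mM DHO, 0.02 mM CoQD and 0.12 mM DCIP. DCIP reduction read at 600 nm, 25 °C, started with 2–10 nM enzyme. Inhibitor 0.01–100 μM in 3-fold steps, triplicate. IC50 from a three-parameter fit of vi/vo.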

The test system of data set [5] is Plasmodium falciparum. Kind of data set: Antimalarial activity against Plasmodium falciparum 3D7 infected in RBC after 72 hrs by SYBR green dye based flow cytometry. It is filed as functional, organism-based. Conditions: 3D7, 72 h. (In general: Flow cytometry measures light scatter and fluorescence of single cells or particles in a stream.)
Data set [6] is described as follows: Inhibition of C-terminal His6-tagged human DHODH (amino acid residues 30 to 396) H56A mutant expressed in Escherichia coli BL21 cells assessed as orotic acid production using dihydroorotate as substrate by direct assay in presence of oxygen depleting system.
Data set [7] is described as follows: Inhibition of C-terminal His6-tagged human DHODH (amino acid residues 30 to 396) R136A mutant expressed in Escherichia coli BL21 cells assessed as orotic acid production using dihydroorotate as substrate by direct assay in presence of oxygen depleting system.
In data set [8] the target is T2, Dihydroorotate dehydrogenase (quinone), mitochondrial (Homo sapiens, UniProt Q02127). Kind of data set: Inhibition of C-terminal His6-tagged human DHODH (amino acid residues 33 to 396) expressed in Escherichia coli BL21 cells assessed as orotic acid production using dihydroorotate as substrate by direct assay in presence of oxygen depleting system.
Data set [9] addresses T2, Dihydroorotate dehydrogenase (quinone), mitochondrial. Kind of data set: Inhibition of C-terminal His6-tagged human DHODH (amino acid residues 30 to 396) expressed in Escherichia coli BL21 cells assessed as orotic acid production using dihydroorotate as substrate by DCIP dye-based assay. The gist of the method:
as §1

The target in data set [10] is T1, Dihydroorotate dehydrogenase. Kind of data set: Binding affinity to Plasmodium falciparum DHODH by isothermal titration calorimetry. The gist of the method: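 ITC at 30 °C in 10 mM Hepes pH 7.8, 20 mM NaCl, 5% glycerol, 1 mM LDAO, 0.2% DMSO. PfDHODH (5–10 μM) in the cell was titrated with 50 μM inhibitor. Triplicate runs.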
Data set [11] is described as follows: Partition coefficient, log D of the compound at pH 7.4 by chromatography. The note with it: octanol/water. It is filed as physicochemical. The gist of the method:
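LogD at pH 7.4 estimated from chromatographic retention, compared against standards of known partition coefficient.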

The test system of data set [12] is BL21. Kind of data set: Selectivity ratio of IC50 for C-terminal His6-tagged human DHODH (amino acid residues 30 to 396) expressed in Escherichia coli BL21 cells to IC50 for N-terminal His6-tagged recombinant Plasmodium falciparum DHODH (amino acid residues 158 to 569) expressed in Escherichia coli BL21 cells.
Data set [13] addresses Dihydroorotate dehydrogenase (quinone), mitochondrial (Mus musculus, UniProt O35435). Put plainly: Inhibition of mouse DHODH (amino acid residues 30 to 396) expressed in Escherichia coli BL21 cells assessed as orotic acid production using dihydroorotate as substrate by DCIP dye-based assay. The gist of the method: as §1
Data set [14] has as its target T3, Dihydroorotate dehydrogenase (quinone), mitochondrial (Rattus norvegicus, UniProt Q63707). Kind of data set: Binding affinity to rat DHODH by isothermal titration calorimetry. The gist of the method:
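Run at 30 °C in 10 mM Hepes pH 7.8, 20 mM NaCl, 5% glycerol, 1 mM LDAO, 0.2% DMSO. Rat DHODH (5–8 μM) in the cell, titrated with 50 μM inhibitor. Triplicate runs, analysed with NITPIC and SEDPHAT.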
A general note: ITC needs no label: the signal is the heat of the interaction.

In data set [15] the target is T3, Dihydroorotate dehydrogenase (quinone), mitochondrial. Put plainly: Inhibition of rat DHODH (amino acid residues 30 to 396) expressed in Escherichia coli BL21 cells assessed as orotic acid production using dihydroorotate as substrate by DCIP dye-based assay. The gist of the method: as §1
In data set [16] the test system is BL21. Kind of data set: Ratio of IC50 for C-terminal His6-tagged human DHODH (amino acid residues 30 to 396) L359A mutant expressed in Escherichia coli BL21 cells to IC50 for C-terminal His6-tagged wild type human DHODH (amino acid residues 30 to 396) expressed in Escherichia coli BL21 cells.
Data set [17] has as its system BL21. Put plainly: Ratio of IC50 for C-terminal His6-tagged human DHODH (amino acid residues 30 to 396) L46A mutant expressed in Escherichia coli BL21 cells to IC50 for C-terminal His6-tagged wild type human DHODH (amino acid residues 30 to 396) expressed in Escherichia coli BL21 cells.
Data set [18] relates to BL21. Kind of data set: Ratio of IC50 for C-terminal His6-tagged human DHODH (amino acid residues 30 to 396) R136A mutant expressed in Escherichia coli BL21 cells to IC50 for C-terminal His6-tagged wild type human DHODH (amino acid residues 30 to 396) expressed in Escherichia coli BL21 cells.

T2 sequence (Q02127 whole entry, the tested form may be a part): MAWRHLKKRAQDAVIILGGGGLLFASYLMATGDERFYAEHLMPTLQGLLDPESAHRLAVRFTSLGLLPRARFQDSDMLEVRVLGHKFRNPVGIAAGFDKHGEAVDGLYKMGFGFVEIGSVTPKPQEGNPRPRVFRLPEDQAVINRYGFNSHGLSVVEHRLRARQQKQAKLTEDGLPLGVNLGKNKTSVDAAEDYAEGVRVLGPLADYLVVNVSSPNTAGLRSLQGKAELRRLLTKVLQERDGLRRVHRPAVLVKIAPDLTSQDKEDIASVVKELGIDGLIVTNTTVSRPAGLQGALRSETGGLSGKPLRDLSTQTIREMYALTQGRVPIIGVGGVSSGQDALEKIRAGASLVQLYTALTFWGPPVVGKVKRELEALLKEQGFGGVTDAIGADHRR
Chain of Dihydroorotate dehydrogenase (quinone), mitochondrial (Mus musculus, UniProt O35435) (O35435 whole entry, the tested form may be a part): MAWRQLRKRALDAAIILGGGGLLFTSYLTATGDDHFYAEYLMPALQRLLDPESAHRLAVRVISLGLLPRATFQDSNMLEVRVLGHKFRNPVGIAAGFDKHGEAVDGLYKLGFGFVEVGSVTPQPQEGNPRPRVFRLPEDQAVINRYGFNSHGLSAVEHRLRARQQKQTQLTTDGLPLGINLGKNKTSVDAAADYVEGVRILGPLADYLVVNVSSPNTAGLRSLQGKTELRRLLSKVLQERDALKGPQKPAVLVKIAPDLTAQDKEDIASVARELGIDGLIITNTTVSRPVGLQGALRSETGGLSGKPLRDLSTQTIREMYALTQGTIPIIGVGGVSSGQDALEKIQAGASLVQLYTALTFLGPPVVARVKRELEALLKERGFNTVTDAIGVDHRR
T3 sequence (Q63707 whole entry): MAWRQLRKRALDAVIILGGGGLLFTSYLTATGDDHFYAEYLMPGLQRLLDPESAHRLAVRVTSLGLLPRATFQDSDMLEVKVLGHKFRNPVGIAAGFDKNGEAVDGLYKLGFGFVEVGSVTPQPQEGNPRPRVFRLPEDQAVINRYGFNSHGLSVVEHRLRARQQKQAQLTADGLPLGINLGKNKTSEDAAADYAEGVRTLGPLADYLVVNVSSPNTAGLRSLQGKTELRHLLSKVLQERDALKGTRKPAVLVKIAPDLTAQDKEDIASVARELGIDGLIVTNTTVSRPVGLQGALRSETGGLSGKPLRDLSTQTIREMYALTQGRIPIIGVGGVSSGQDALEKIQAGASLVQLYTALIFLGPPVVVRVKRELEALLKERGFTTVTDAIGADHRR

What is called IC50 is the concentration needed to halve the response being measured. The term Kd denotes the concentration at which binding is half-saturated. Higher therefore signals weaker binding. The term logD denotes the decadic logarithm of the distribution of all forms, ionised or not, between an organic phase and buffer at a given pH. Regarding `Cc1cc(Nc2ccc(C(F)(F)F)cc2)n2nc(C(C)(F)F)nc2n1`, the IC50 in [1] was over 100 µM; in data set [2], over 100 µM; in data set [3], 0.046 µM; in [4], over 100 µM; in data set [5] it was 0.0036 µM; in data set [6], over 100 µM. Moreover, the IC50 in data set [7], in [8] and in data set [9] was over 100 µM each time. The molecule further displayed a Kd in data set [10] of 0.027 µM. The logD in data set [11] was 4.05.

Consider `Cc1cc(Nc2cc(F)c(C(F)(F)F)c(F)c2)n2nc(C(C)(F)F)nc2n1`, for which the Ratio IC50 in [12] is 100; in data set [16] it was over 50; in data set [17] it was 50; in data set [18], 50. In addition, the IC50 was over 100 µM in data set [1]; over 100 µM in data set [2]; 0.18 µM in [13]; 0.13 µM in data set [15]; 0.02 µM in data set [3]; 0.7 µM in [4]. In addition, the IC50 is 0.012 µM in [5]; 5.3 µM in data set [6]; over 100 µM in data set [7]; 2.7 µM in [8]; 2.1 µM in [9]. Moreover, the Kd in data set [14] is 0.048 µM; in [10] it was 0.0051 µM. Further, the log distribution coefficient (logD) in [11] is listed as 4.46.

With `Cc1cc(Nc2cc(F)c(C(F)(F)F)c(F)c2)n2ncnc2n1`, the Ratio IC50 in [12] is over 769. Also, the 50% inhibitory concentration (IC50) in data set [13] is over 30 µM; in [15] it was 37 µM; in data set [4], over 100 µM; in data set [9], over 100 µM.

`Cc1cc(Nc2ccc(C(F)(F)F)cc2)n2nc(C(F)(F)F)nc2n1`: the IC50 in data set [13] is 9.7 µM; in data set [15], 3.5 µM; in [4] it was 86 µM; in data set [5], 0.0063 µM; in [9], over 100 µM.

In the case of `Cc1cc(Nc2ccc(C(F)(F)F)cc2)n2ncnc2n1`, the IC50 in [13] and in [4] was over 100 µM in each case. The logD in [11] is 3.55.

As for `Cc1cc(Nc2ccc(C(F)(F)F)c(F)c2)n2nc(C(C)(F)F)nc2n1`, the IC50 is over 100 µM in data set [1]; over 100 µM in [2]; 1.6 µM in data set [13]; 0.8 µM in [15]; 0.035 µM in data set [3]; 7.2 µM in [4]. Further, the IC50 in [5] was 0.0039 µM; in data set [6], 67 µM; in [7], over 100 µM; in [8], 45 µM; in data set [9], 17 µM. In [10], this molecule had a Kd of 0.0098 µM. Besides, the pH-dependent lipophilicity (logD) in data set [11] came to 4.25.

Consider `Cc1cc(Nc2cc(F)c(C(F)(F)F)c(F)c2)n2nc(C(F)(F)F)nc2n1`, for which the IC50 in data set [1] was 35 µM; in data set [2], over 100 µM; in data set [13], 0.088 µM; in [15], 0.049 µM; in data set [3], 0.022 µM; in [4], 0.32 µM. The IC50 in data set [5] was 0.0018 µM; in data set [6], 0.9 µM; in [7] it was over 100 µM; in data set [8], 2.1 µM; in [9] it was 1.6 µM. Further, the Ratio IC50 in data set [16] is 10; in data set [17], 50; in [18], 50. Besides, the Kd in data set [10] worked out at 0.0096 µM. In [11], this molecule yielded a pH-dependent lipophilicity (logD) of 5.01.
